Results on 10 compounds are retold here after ChEMBL document CHEMBL1124740, “Design, synthesis, and 5-lipoxygenase-inhibiting properties of 1-thio-substituted butadienes” (J Med Chem, 1990).

Experiment [1] addresses T1, Polyunsaturated fatty acid 5-lipoxygenase (Rattus norvegicus, UniProt P12527).
T1 sequence (P12527 whole entry): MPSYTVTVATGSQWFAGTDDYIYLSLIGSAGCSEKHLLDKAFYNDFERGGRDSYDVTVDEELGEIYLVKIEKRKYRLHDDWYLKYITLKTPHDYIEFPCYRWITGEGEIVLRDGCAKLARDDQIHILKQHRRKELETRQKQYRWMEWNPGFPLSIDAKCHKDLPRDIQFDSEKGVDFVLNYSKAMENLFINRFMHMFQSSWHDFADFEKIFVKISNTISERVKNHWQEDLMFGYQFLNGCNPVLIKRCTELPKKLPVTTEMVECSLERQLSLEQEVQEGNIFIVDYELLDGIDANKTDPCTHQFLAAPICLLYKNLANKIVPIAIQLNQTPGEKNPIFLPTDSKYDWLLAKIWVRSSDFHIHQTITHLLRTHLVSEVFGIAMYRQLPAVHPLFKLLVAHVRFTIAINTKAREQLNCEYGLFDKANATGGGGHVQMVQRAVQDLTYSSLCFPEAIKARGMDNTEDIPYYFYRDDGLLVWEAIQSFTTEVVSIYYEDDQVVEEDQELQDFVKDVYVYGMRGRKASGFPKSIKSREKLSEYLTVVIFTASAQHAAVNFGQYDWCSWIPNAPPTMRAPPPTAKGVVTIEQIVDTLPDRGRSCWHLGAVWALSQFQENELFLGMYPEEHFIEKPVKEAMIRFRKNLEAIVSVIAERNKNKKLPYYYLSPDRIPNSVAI
The experiment in a line: Inhibition of 5-lipoxygenase in rat RBL-1 cells. The class given is cell-based. In a few lines:
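It was preincubated 5 min at 25 °C with compound or vehicle (2% DMSO) in 0.5 mL of 50 mM KH2PO4, 50 µM ATP, pH 7.0, then substrate was added. Inhibition was taken as the ratio of substrate remaining without versus with inhibitor. IC50 was obtained by linear regression of % inhibition against log concentration.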

Experiment [2] can be described thus: In vitro methemoglobin Induction at 10e-4 M in lysed human red blood cells. It is filed as functional. In a few lines:
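Human red blood cells were lysed, and conversion of their hemoglobin to methemoglobin was followed spectrophotometrically in vitro.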

The species entered for experiment [3] is Mus musculus. The experiment in a line: In vitro inhibition of zymosan-stimulated release of Leukotriene C4 from intact mouse peritoneal macrophages following 60-min pretreatment/[…]. The class given is functional. In a few lines:
(§1)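 Mouse peritoneal macrophages collected by lavage, isolated by adherence and kept in Dulbecco's modified Eagle medium. Cells were pretreated with compound for 60 min, then challenged with opsonized zymosan. LTC4 in cell-free supernatant was measured by radioimmunoassay 3 h after challenge.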

Experiment [4] has as its system Mus musculus. The experiment in a line: Inhibition of 5-lipoxygenase in vivo by the measurement of LTC4 release after intraperitoneal 15 min pretreatment (45 min challenge) of mice with a dose of 20 mg/kg. It is filed as functional. Particulars: ip.
Experiment [5] deals with T2, Polyunsaturated fatty acid 5-lipoxygenase (Rattus norvegicus) (UniProt P12527).
T2 sequence (whole entry): T1 sequence (P12527 whole entry)
The experiment in a line: Inhibitory activity against 5-lipoxygenase in RBL-1 cells at a concentration 40 uM. The class given is cell-based. In a few lines:
(§2)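 Enzyme source was a 100000g supernatant of RBL-1 cells (2.5 × 10^6 cell equivalents). It was preincubated 5 min at 25 °C with compound or vehicle (2% DMSO) in 0.5 mL of 50 mM KH2PO4, 50 µM ATP, pH 7.0, then substrate was added. Inhibition was taken as the ratio of substrate remaining without versus with inhibitor. IC50 was obtained by linear regression of % inhibition against log concentration.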

In experiment [6] the target is T2, Polyunsaturated fatty acid 5-lipoxygenase (Rattus norvegicus). The experiment in a line: Inhibitory activity against 5-lipoxygenase in RBL-1 cells at 40 uM concentration. It is filed as cell-based. In a few lines: as §2
Experiment [7] has the same target. The experiment in a line: Inhibitory activity against 5-lipoxygenase in RBL-1 cells at a concentration 40 uM. It is filed as cell-based. In a few lines: as §2
Experiment [8] can be described thus: Inhibition of 12-HETE mammalian lipoxygenase at a concentration 20 uM. The class given is functional. In a few lines: (§3)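 Enzyme source was a 100000g supernatant from human polymorphonuclear cells isolated to 95% purity. It was preincubated with or without compound for 10 min at 20 °C in phosphate-buffered saline (pH 8.3) with 0.5 mM MgCl2. The reaction was started with 120 μM arachidonic acid and stopped with citric acid after 5 min. Products were detected by UV at 272 and 232 nm, with PGB2 as internal standard.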

A short description of experiment [9]: Inhibition of 5-HETE mammalian lipoxygenase at a concentration 20 uM. The class given is functional. In a few lines:
as §3

The nature of experiment [10]: Inhibition of LTB4 mammalian lipoxygenase at a concentration 20 uM. The class given is functional. In a few lines:
as §3

Experiment [11] in a line: Potentiation of 15-HETE mammalian lipoxygenase at a concentration 20 uM. The class given is functional. In a few lines:
as §3

The species entered for experiment [12] is Mus musculus. As to the kind of experiment: In vitro inhibition of zymosan stimulated release of Leukotriene C4 from intact mouse peritoneal macrophages. The class given is functional. In a few lines: as §1
Experiment [13] is described as follows: Inhibition of 15-HETE mammalian lipoxygenase at a concentration 20 uM. It is filed as functional. In a few lines:
as §3

The IC50 is the midpoint of a concentration-inhibition curve. As usually defined, the inhibition in vivo is the share of the control response that was lost under treatment. `CCCCCCCCCCC/C=C\C=C\SCCCC(=O)OC`: the IC50 in experiment [1] is 22 µM; in [3] it was above 60 µM. In experiment [2], the Induction was below 3%. The inhibition in vivo at 20 mg/kg in [4] amounted to 10%.

`CCCCCCCC/C=C\C/C=C\C=C\SCCCC(=O)O`: in [1], half-maximal inhibition (IC50) required 7.2 µM.

What is called inhibition is the share of the control response that was lost under treatment. Low values mean little suppression, high ones strong suppression. On to `CCCCCCCC/C=C\C/C=C\C=C\SCCC(=O)OC`, for which, in experiment [5], the inhibition was 47%.

The compound `CC#CC/C=C\C=C\SCCCC(=O)OC` registered an inhibition in experiment [6] of 32%.

In [7], `CCCCCCCCC#CC/C=C\C=C\Sc1ccccc1C(=O)OC` showed an inhibition of 45%.

The compound `NC1=NN(c2cccc(C(F)(F)F)c2)CC1` [BW-755C] showed an Induction in [2] of 17%.

Regarding `CCCCCCCC/C=C\C/C=C\C=C\SCCCC(=O)OC`, the IC50 in experiment [1] is 6.2 µM; in experiment [12], 22 µM. The compound also had an Induction in experiment [2] below 3%. Besides, the inhibition in [8] is 0%; in experiment [9] it was 58%; in [10], 60%. Further, in [11], the Potentiation was determined as 20%. The inhibition in vivo at 20 mg/kg in experiment [4] was determined as 80%.

For `COc1ccc2c(c1)c(CC(=O)O)c(C)n2C(=O)c1ccc(Cl)cc1` [INDOMETHACIN], the IC50 in [1] was above 20 µM.

In turn, `CCCCCCCCC#CC/C=C\C=C\Sc1ccc(C(=O)OC)cc1` gave an inhibition in experiment [7] of 21%.

Consider `CC1=NN(CCOc2ccc3ccccc3c2)C(=O)C1` [NAFAZATROM], for which the Induction in [2] is listed as below 3%. For the same compound, the inhibition was 58% in [8], 30% in [13], 68% in [9] and 65% in [10].
